From ChEMBL document CHEMBL3739286, “Betulinic acid derived hydroxamates and betulin derived carbamates are interesting scaffolds for the synthesis of novel cytotoxic compounds” (Eur J Med Chem, 2015) come the findings set out here.

Assay [1] is described as follows: Cytotoxicity against human 518A2 cells after 96 hrs by SRB assay. The assay is classed as functional, cell-based. The settings on record: Homo sapiens, 518A2, 96 h; read-out: EC50. An outline of the steps:
(§1)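 Photometric sulforhodamine B read-out of antiproliferative effect after 96 h of continuous treatment; EC₅₀ values in µM, averaged from three independent experiments each run in triplicate; the assay cut-off is EC₅₀ > 30 µM. Human tumour lines are tested alongside nonmalignant mouse NIH 3T3 fibroblasts.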

Another assay has as its system A2780. The experiment in a line: Cytotoxicity against human A2780 cells after 96 hrs by SRB assay. The settings on record: Homo sapiens, A2780, 96 h; read-out: EC50. It counts as functional, cell-based. In short, it runs like this: as §1
On the technique in general: The SRB assay estimates cell density from bound dye.

For the next assay, the system named is A549. The experiment in a line: Cytotoxicity against human A549 cells after 96 hrs by SRB assay. The assay is classed as functional, cell-based. To be noted: Homo sapiens, A549, 96 h; read-out: EC50. In short, it runs like this:
as §1

The next assay concerns MCF7. The assay can be described thus: Cytotoxicity against human MCF7 cells after 96 hrs by SRB assay. To be noted: Homo sapiens, MCF7, 96 h; read-out: EC50. The assay is classed as functional, cell-based. In short, it runs like this: as §1
A short description of assay [2]: Cytotoxicity against mouse NIH/3T3 cells after 96 hrs by SRB assay. The settings on record: Mus musculus, NIH3T3, 96 h; read-out: EC50. The assay is classed as cell-based, NIH3T3. An outline of the steps: as §1
Another assay has as its system HT-29. The assay can be described thus: Cytotoxicity against human HT-29 cells after 96 hrs by SRB assay. The assay is classed as functional, cell-based. To be noted: HT-29, 96 h. An outline of the steps:
as §1

In another assay the test system is HeLa. The experiment in a line: Cytotoxicity against human HeLa cells after 96 hrs by SRB assay. It counts as functional, cell-based. An outline of the steps:
as §1

What is called EC50 is the midpoint of the concentration-response curve.

For `C=C(C)[C@@H]1CC[C@]2(COC(=O)NCCCC)CC[C@]3(C)[C@H](CC[C@@H]4[C@@]5(C)CC[C@H](OC(C)=O)C(C)(C)[C@@H]5CC[C@]43C)[C@@H]12`, the EC50 (in assay [1]; with A2780; in the assay on A549; in the assay with MCF7; in assay [2]; in the assay with HT-29) was greater than 30 µM each time. Also, the EC50 with HeLa is greater than 30 µM.

Turning to `C=C(C)[C@@H]1CC[C@]2(C(N)=O)CC[C@]3(C)[C@H](CC[C@@H]4[C@@]5(C)CCC(=O)C(C)(C)[C@@H]5CC[C@]43C)[C@@H]12`, the EC50 turned out to be 21.5 µM in assay [1]; 15.6 µM in the assay with A2780; 14.7 µM in the assay on A549; 10.3 µM in the assay with MCF7; 17.7 µM in assay [2]; 17.9 µM in the assay with HT-29. Further, a half-maximal response in the assay with HeLa (EC50) required 22.9 µM.

Regarding `C=C(C)[C@@H]1CC[C@]2(C(N)=O)CC[C@]3(C)[C@H](CC[C@@H]4[C@@]5(C)CC[C@H](OC(C)=O)C(C)(C)[C@@H]5CC[C@]43C)[C@@H]12`, the half-maximal effective concentration (EC50) in assay [1] worked out at 13.4 µM; in the assay with A2780, 5.7 µM; with A549, 12.4 µM; in the assay with MCF7, 11.1 µM; in assay [2] it was 20 µM; with HT-29, 11.5 µM. The compound further returned an EC50 in the assay with HeLa of 12 µM.

`C=C(C)[C@@H]1CC[C@]2(COC(=O)NCCCC)CC[C@]3(C)[C@H](CC[C@@H]4[C@@]5(C)CC[C@H](OC(=O)NCCCC)C(C)(C)[C@@H]5CC[C@]43C)[C@@H]12`: the EC50 (in assay [1]; in the assay with A2780; in the assay on A549; with MCF7; in assay [2]; with HT-29) was greater than 30 µM each time. This compound also returned an EC50 with HeLa greater than 30 µM.

For `C=C(C)[C@@H]1CC[C@]2(C(=O)NCc3ccccc3)CC[C@]3(C)[C@H](CC[C@@H]4[C@@]5(C)CC[C@H](OC(C)=O)C(C)(C)[C@@H]5CC[C@]43C)[C@@H]12`, the concentration giving a half-maximal response (EC50) in assay [1] was 6.2 µM; with A2780, 6.2 µM; with A549, 10.3 µM; with MCF7, greater than 30 µM; in assay [2] it was greater than 30 µM; with HT-29, greater than 30 µM. Moreover, a half-maximal effect in the assay on HeLa (EC50) was put at 16.9 µM.

As to `C=C(C)[C@@H]1CC[C@]2(COC(=O)NCC)CC[C@]3(C)[C@H](CC[C@@H]4[C@@]5(C)CC[C@H](OC(C)=O)C(C)(C)[C@@H]5CC[C@]43C)[C@@H]12`, the half-maximal effective concentration (EC50) is 10.2 µM in assay [1]; 11.1 µM in the assay on A2780; 14.1 µM with A549; 20.4 µM in the assay with MCF7; greater than 30 µM in assay [2]; greater than 30 µM with HT-29. Besides, in the assay on HeLa, the response was half-maximal at 17 µM (EC50).

For the compound `C=C(C)[C@@H]1CC[C@]2(COC(=O)NCCC)CC[C@]3(C)[C@H](CC[C@@H]4[C@@]5(C)CC[C@H](OC(C)=O)C(C)(C)[C@@H]5CC[C@]43C)[C@@H]12`, the EC50 (in assay [1]; in the assay on A2780; in the assay on A549; in the assay on MCF7; in assay [2]; in the assay with HT-29) was greater than 30 µM in each case. In the assay on HeLa, the EC50 is greater than 30 µM.

As for `C=C(C)[C@@H]1CC[C@]2(C(=O)NCc3ccccc3)CC[C@]3(C)[C@H](CC[C@@H]4[C@@]5(C)CCC(=O)C(C)(C)[C@@H]5CC[C@]43C)[C@@H]12`, the 50% effective concentration (EC50) in assay [1] is greater than 30 µM; with A2780, 7.4 µM; in the assay with A549, greater than 30 µM; in the assay with MCF7, greater than 30 µM; in assay [2], greater than 30 µM; in the assay on HT-29 it was greater than 30 µM. Besides, in the assay with HeLa, the EC50 was greater than 30 µM.

With `C=C(C)[C@@H]1CC[C@]2(COC(=O)NCCC)CC[C@]3(C)[C@H](CC[C@@H]4[C@@]5(C)CC[C@H](OC(=O)NCCC)C(C)(C)[C@@H]5CC[C@]43C)[C@@H]12`, the 50% effective concentration (EC50) in assay [1] is greater than 30 µM; in the assay with A2780, 19.4 µM; with A549, greater than 30 µM; with MCF7 it was greater than 30 µM; in assay [2], greater than 30 µM; in the assay on HT-29, greater than 30 µM. Besides, the half-maximal effective concentration (EC50) with HeLa is greater than 30 µM.

Consider `C=C(C)[C@@H]1CC[C@]2(COC(=O)NCCCCCC)CC[C@]3(C)[C@H](CC[C@@H]4[C@@]5(C)CC[C@H](OC(=O)NCCCCCC)C(C)(C)[C@@H]5CC[C@]43C)[C@@H]12`, for which the concentration giving a half-maximal response (EC50) (in assay [1]; in the assay on A2780; in the assay with A549; in the assay on MCF7; in assay [2]; with HT-29) was greater than 30 µM in each case. For the same compound, the concentration for a half-maximal effect (EC50) with HeLa is greater than 30 µM.

For `C=C(C)[C@@H]1CC[C@]2(C(N)=O)CC[C@]3(C)[C@H](CC[C@@H]4[C@@]5(C)CC[C@H](O)C(C)(C)[C@@H]5CC[C@]43C)[C@@H]12`, the EC50 in assay [1] turned out to be 9.9 µM; with A2780 it was 15.7 µM; in the assay with A549, 8.2 µM; in the assay on MCF7, 10.7 µM; in assay [2], 10.7 µM; in the assay on HT-29 it was 10.2 µM. Moreover, in the assay on HeLa, the EC50 was 11.2 µM.

For `C=C(C)[C@@H]1CC[C@]2(COC(=O)NCC)CC[C@]3(C)[C@H](CC[C@@H]4[C@@]5(C)CC[C@H](OC(=O)NCC)C(C)(C)[C@@H]5CC[C@]43C)[C@@H]12` [BIS(ETHYLCARBAMATE)BETULIN], the EC50 was 12.6 µM in assay [1]; 5.8 µM in the assay on A2780; 10.7 µM in the assay on A549; 23.3 µM in the assay with MCF7; greater than 30 µM in assay [2]; 8.3 µM in the assay on HT-29. The compound also gave an EC50 in the assay with HeLa of 17.8 µM.
